The values that follow come from ChEMBL document CHEMBL1124932, “Synthesis and antiviral activity of 9-alkoxypurines. 1. 9-(3-Hydroxypropoxy)- and 9-[3-hydroxymethyl)propoxy]purines” (J Med Chem, 1990).

In data set [1] the test system is Mus musculus. Description: Concentration of BRL 44385 in blood was determined in female BALB/c mice at 15 min a after of dosing of […]. As to conditions: in vivo, 0.25 h. Type of data set: ADME, organism-based. In outline:
(§1)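 Female Balb/c mice (20 g), fasted 18 h, given a single 0.2 mmol/kg oral gavage dose in 0.1 mL 1% (carboxymethyl)cellulose. Blood drawn by cardiac puncture with heparinised syringes at 15, 60 and 180 min. Equal volumes from three mice pooled per time point. Samples deproteinised with 16% trichloroacetic acid, neutralised with NaHCO3, mixed with 0.4 M NH4OAc (pH 6.0), and analysed by HPLC.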

The subject of data set [2] is Mus musculus. Description: Concentration of BRL 44385 in blood was determined in female BALB/c mice at 60 min a after of dosing of […]. As to conditions: in vivo, 1 h. In kind it is ADME, organism-based. In outline:
as §1

Data set [3] has as its system MRC5. Description: Antiviral activity in plaque reduction assay was determined against varicella zoster virus (VZV) in MRC-5 cells. Type of data set: functional, cell-based. As to conditions: Homo sapiens.
The subject of another data set is Vero. Description: Antiviral activity in plaque reduction assay was determined against herpes simplex virus type 1 (HSV-1) in Vero cells. In kind it is functional, cell-based. As to conditions: Chlorocebus sabaeus. In outline:
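Vero monolayers infected with about 50 PFU HSV-1. Compound at various concentrations, present throughout incubation. Stocks 10 mg/mL in Me2SO, diluted in culture medium. Plaques counted when clearly visible, usually 3 days.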
On the technique in general: In a plaque reduction assay, fewer plaques than in the control indicate reduced infectivity or spread.

For data set [4], the system named is MRC5. Description: Antiviral activity in plaque reduction assay was determined against herpes simplex virus type 2 (HSV-2) in MRC-5 cells. The conditions noted are these: Homo sapiens. In kind it is functional, cell-based. In outline: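 HSV-2 at about 50 PFU infected onto MRC-5 monolayers. Compound at various concentrations, present throughout incubation. Stocks 10 mg/mL in Me2SO, diluted in culture medium. Plaques counted when clearly visible, usually 1 day.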

For data set [5], the system named is Mus musculus. Description: Concentration of BRL 44385 in blood was determined in female BALB/c mice at 60 min after dosing of […]. Type of data set: ADME, organism-based. The conditions noted are these: in vivo, 1 h. In outline:
as §1

For `Nc1ncc2ncn(OCCCOC(=O)c3ccccc3)c2n1`, the concentration was found to be 46 µM in the data set with Mus musculus [1] and 4 µM in the data set on Mus musculus [2].
Turning to `Nc1nc(O)c2ncn(OCC3COP(=O)(O)OC3)c2n1` (stereo not drawn), the half-inhibitory concentration (IC50) in the data set with MRC5 [3] worked out at 186 µM; in the data set with Vero, 180 µM; in the data set with MRC5 [4] it was 180 µM.
On to `Nc1nc(O)c2ncn(OCCCOC(=O)c3ccccc3)c2n1`, for which the IC50 in the data set with MRC5 [3] is greater than 300 µM; with Vero it was 8.5 µM; with MRC5 [4], 6.4 µM. Further, the concentration in the data set with Mus musculus [1] and in the data set on Mus musculus [2] was less than 2 µM throughout.
`CC(=O)OCC(COC(C)=O)COn1cnc2cnc(N)nc21`: the concentration in the data set on Mus musculus [1] was 53 µM; in the data set with Mus musculus [2] it was 10 µM.
For the compound `CCOc1nc(N)nc2c1ncn2OCC(CO)CO`, the concentration with Mus musculus [1] worked out at 37 µM; in the data set with Mus musculus [2] it was 15 µM.
Regarding `CC(=O)OCCCOn1cnc2c(O)nc(N)nc21`, the IC50 with MRC5 [3] is 45 µM; in the data set on Vero, 16 µM; in the data set with MRC5 [4] it was 4.1 µM. Moreover, the concentration worked out at 3 µM in the data set on Mus musculus [1] and 5 µM with Mus musculus [2].
In the case of `Nc1ncc2ncn(OCC(COC(=O)c3ccccc3)COC(=O)c3ccccc3)c2n1`, the concentration with Mus musculus [1] worked out at 14 µM; in the data set on Mus musculus [5], 9 µM.
For the compound `Nc1nc(O)c2ncn(OCCCO)c2n1`, the IC50 is 4.4 µM in the data set with MRC5 [3], 2.1 µM in the data set on Vero and 0.71 µM in the data set with MRC5 [4]. For the same compound, the concentration in the data set with Mus musculus [1] turned out to be 8 µM; in the data set on Mus musculus [2] it was 5 µM.
As for `Nc1nc(O)c2ncn(OCC(CO)CO)c2n1`, the results for the IC50 in the data set with MRC5 [3], in the data set with Vero and in the data set with MRC5 [4] were 11 µM, 5.9 µM and 5.9 µM, respectively. The concentration in the data set on Mus musculus [1] and in the data set with Mus musculus [2] was 2 µM each time.
As for `CCOc1nc(N)nc2c1ncn2OCCCO`, the concentration was 6 µM in the data set with Mus musculus [1] and less than 2 µM with Mus musculus [2].
Turning to `COc1nc(N)nc2c1ncn2OCC(CO)CO`, the results for the concentration in the data set on Mus musculus [1] and with Mus musculus [2] were 7 µM and 8 µM, respectively.
For `CCCCCC(=O)OCCCOn1cnc2cnc(N)nc21`, the figures for the concentration in the data set with Mus musculus [1] and in the data set on Mus musculus [2] were 66 µM and 4 µM, respectively.
As to `Nc1nc(N)c2ncn(OCC(CO)CO)c2n1`, the concentration in the data set on Mus musculus [1] and with Mus musculus [2] was less than 2 µM in each case.
For `Nc1nc(Cl)c2ncn(OCC(CO)CO)c2n1`, the concentration stood at 11 µM in the data set on Mus musculus [1] and 5 µM in the data set on Mus musculus [2].
In the case of `Nc1ncc2ncn(OCCCO)c2n1`, the values for the concentration in the data set with Mus musculus [1] and in the data set on Mus musculus [2] were 43 µM and 3 µM, respectively.
For the compound `CCC(=O)OCC(COC(=O)CC)COn1cnc2cnc(N)nc21`, the values for the concentration with Mus musculus [1] and with Mus musculus [2] were 49 µM and 12 µM, respectively.
On to `CCCCCC(=O)OCCCOn1cnc2c(O)nc(N)nc21`, for which the values for the IC50 in the data set on MRC5 [3], with Vero and with MRC5 [4] were 7.4 µM, 2.1 µM and 0.22 µM, respectively. In addition, the figures for the concentration in the data set with Mus musculus [1] and in the data set with Mus musculus [2] were 8 µM and 3 µM, respectively.
On to `CC(=O)OCCCOn1cnc2cnc(N)nc21`, for which the concentration in the data set on Mus musculus [1] is 45 µM; with Mus musculus [2], 3 µM.
In the case of `Nc1ncc2ncn(OCC(CO)CO)c2n1`, the concentration with Mus musculus [1] came to 31 µM; with Mus musculus [2], 16 µM.
Regarding `CC(C)Oc1nc(N)nc2c1ncn2OCC(CO)CO`, the concentration with Mus musculus [1] came to 29 µM; in the data set on Mus musculus [2], 26 µM.
`Nc1nc2c(ncn2COCCO)c(=O)[nH]1` [ACYCLOVIR]: the IC50 in the data set with Vero was found to be 6.7 µM; in the data set with MRC5 [4], 2.5 µM.

The IC50 is the point on the concentration scale where inhibition reaches its midpoint. Higher therefore signals a need for much substance.
